Source: ChEMBL document CHEMBL4196141, “Improved Antibacterial Activity of the Marine Peptide N6 against Intracellular Salmonella Typhimurium by Conjugating with the Cell-Penetrating Peptide Tat11 via a Cleavable Linker” (J Med Chem, 2018)
In brackets after ≈: the same amount, converted by molar mass. Activity calls are given as the source filed them. The calls are words filed in the database; no cut-off is given here. Positions of bridges follow the written chain, without caps; N, C: chain ends. Residues, ends and D or L forms follow the SMILES beside them.

Key:
[1] = Drug internalization in mouse RAW264.7 using FITC-labeled compound at 2 uM pre-incubated for 1 hr with lipid rafts disruptor methyl-beta-cyclodextrin followed by compound addition and subsequent incubation for 2 hrs by flow cytometry; type: ADME, cell-based; details: raw264.7, 2 h
Method in brief: (§1)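 RAW264.7 cells were pretreated 1 h at 37 °C with 3 mM amiloride, 20 µM nocodazole, 6 µg/mL chlorpromazine or 5 mM MβCD. FITC-labeled peptide was then added for 2 h at 37 °C. Extracellular fluorescence was quenched with 0.4% Trypan blue and intracellular fluorescence read by flow cytometry against an untreated control.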

Salmonella typhimurium [2] = assay: Bactericidal activity against 2 hrs-gentamicin pre-exposed Salmonella typhimurium ATCC 14028 assessed as reduction colony forming units at 50 uM incubated for 10 hrs; type: functional, Salmonella enterica subsp. enterica serovar Typhimurium
Method in brief: (§2)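 Macrophage protection assay. RAW264.7 cells (5 × 10^4/well, 24 h) were infected with S. Typhimurium ATCC14028 at MOI 10 for 1 h in DMEM/10% FBS, exposed to 100 µg/mL gentamicin for 2 h at 37 °C, and PBS-washed. Peptides in DMEM/10% FBS were added for 10 h. Cells were lysed with 0.1% Triton X-100 and CFU plated; log10 CFU reduction versus untreated cells. Three replicates; two independent experiments; one-way ANOVA with Tukey.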

[3] = Drug uptake in mouse RAW264.7 using FITC-labeled compound at 5 uM incubated for 0.5 hrs by flow cytometry; type: ADME, cell-based; details: raw264.7, 0.5 h
Method in brief: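 Confluent RAW264.7 cells were resuspended in PBS and incubated at 37 °C with 5 µM FITC-labeled peptide. Samples taken at 0.5 h and 2 h were quenched with 0.4% Trypan blue for extracellular fluorescence. Uptake (percent internalized cells) was read by flow cytometry, with free FITC as negative control.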

Salmonella typhimurium [4] = assay: Bactericidal activity against 2 hrs-gentamicin pre-exposed Salmonella typhimurium ATCC 14028 assessed as effect on bacterial re-growth at 10 uM measured after 9 hrs; type: functional, organism-based; details: Salmonella enterica subsp. enterica serovar Typhimurium
Method in brief: (§3)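 RAW264.7 cells in DMEM/10% FBS were infected with S. Typhimurium ATCC14028 at MOI 10 for 1 h, then given 100 µg/mL gentamicin for 2 h at 37 °C and washed. Cells were treated with 10 µM agent for 1, 3, 6, 9 and 12 h, lysed with 0.1% Triton X-100, and surviving intracellular bacteria were serially diluted and plated for CFU.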

[5] = Drug internalization in mouse RAW264.7 using FITC-labeled compound at 2 uM pre-incubated for 1 hr with macropinocytosis inhibitor amiloride followed by compound addition and subsequent incubation for 2 hrs by flow cytometry; type: ADME, cell-based; details: raw264.7, 2 h; method in brief: as §1
Salmonella typhimurium [6] = assay: Bactericidal activity against 2 hrs-gentamicin pre-exposed Salmonella typhimurium ATCC 14028 assessed as reduction colony forming units at 20 uM incubated for 10 hrs relative to marine peptide N6; type: functional, Salmonella enterica subsp. enterica serovar Typhimurium; design: scale not given: the % may be the effect or the level left; method in brief: as §2
Salmonella typhimurium [7] = assay: Bactericidal activity against 2 hrs-gentamicin pre-exposed Salmonella typhimurium ATCC 14028 assessed as reduction colony forming units at 20 uM incubated for 10 hrs; type: functional, Salmonella enterica subsp. enterica serovar Typhimurium; method in brief: as §2
[8] = Drug internalization in mouse RAW264.7 using FITC-labeled compound at 2 uM pre-incubated for 1 hr with clathrin-mediated endocytosis inhibitor chlorpromazine followed by compound addition and subsequent incubation for 2 hrs by flow cytometry; type: ADME, cell-based; details: raw264.7, 2 h; method in brief: as §1
Salmonella typhimurium [9] = assay: Bactericidal activity against 2 hrs-gentamicin pre-exposed Salmonella typhimurium ATCC 14028 assessed as reduction colony forming units at 10 uM measured within 9 hrs; type: functional, organism-based; details: Salmonella enterica subsp. enterica serovar Typhimurium; method in brief: as §3
[10] = Cytotoxicity in mouse RAW264.7 assessed as cell survival at 100 uM incubated for 8 hrs by MTT assay; type: cell-based; details: RAW264.7 cells, read-out: Survival
Method in brief: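 RAW264.7 cells seeded at 2.5 × 10^4 cells/well, cultured 24 h, then exposed for 8 h to 2-fold dilutions from 100 to 0.625 µM. MTT at 5 mg/mL added for 4 h, formazan dissolved in DMSO, absorbance read at 570 nm. Untreated cells served as control. Samples run in triplicate.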

[11] = Induction of hemolysis in mouse RBC at 100 uM incubated for 1 hrs at 37 degC; type: cell-based, Erythrocyte; details: red blood cells (erythrocytes), read-out: Activity
Method in brief: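 Fresh mouse erythrocytes were washed three times in 0.9% NaCl, and an 8% suspension was incubated with peptide (2-fold dilutions, 100 to 0.3125 µM) for 1 h at 37 °C. Released hemoglobin was read at 540 nm. 1% Triton X-100 defined 100% lysis; polymyxin served as positive control and NaCl as negative.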

[12] = Drug localisation in cytosol of mouse RAW264.7 using FITC-labeled compound at 5 uM incubated for 2 hrs by confocal microscopy; type: ADME, cell-based
Method in brief: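 RAW264.7 cells were plated for 18 h at 37 °C, then given 5 µM FITC or FITC-labeled peptide for 2 h. Nuclei were stained with Hoechst 33342 and membranes with FM 4-64 (each 5 µg/mL) for 30 min at 37 °C. Cells were PBS-washed and imaged by confocal fluorescence microscopy.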

Salmonella typhimurium [13] = assay: Antibacterial activity against Salmonella typhimurium ATCC 14028 infected in ICR mouse model of peritonitis assessed as reduction colony forming units in kidney at 1 to 2 umol/kg, ip dosed at 2 hrs post infection and measured after 10 hrs post dose relative to marine peptide N6; type: functional, Salmonella enterica subsp. enterica serovar Typhimurium; design: scale not given: the % may be the effect or the level left
Method in brief: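 Female ICR mice, six weeks old (six per group), were infected ip with S. Typhimurium ATCC14028 (5 × 10^5 CFU, 0.5 mL). Peptide was given ip at 1, 1.5 or 2 µmol/kg 2 h post-infection. Mice were killed 10 h after treatment, and kidneys and spleens were homogenized in sterile PBS for CFU counts of translocated bacteria. PBS-treated mice served as negative control, ciprofloxacin-treated mice as positive.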

Salmonella typhimurium [14] = assay: Antibacterial activity against Salmonella typhimurium ATCC 14028 using 1 hr cathepsin B pre-treated compound at pH 5 incubated for 16 to 18 hrs at by broth microdilution method; type: functional, Salmonella enterica subsp. enterica serovar Typhimurium; details: Salmonella enterica
Method in brief: (§4)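 Cathepsin B (bovine spleen, 10 µg/mL) was added for 1 h at 37 °C, and the reaction was stopped with 9 volumes of MHB. MIC was then run by broth microdilution (5 × 10^5 CFU/mL, 16–18 h, 37 °C) in medium adjusted to pH 5.0.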

[15] = Drug internalization in mouse RAW264.7 using FITC-labeled compound at 2 uM pre-incubated for 1 hr with tubulin polymerization inhibitor nocodazole followed by compound addition and subsequent incubation for 2 hrs by flow cytometry; type: ADME, cell-based; details: raw264.7, 2 h; method in brief: as §1
Salmonella typhimurium [16] = assay: Antibacterial activity against Salmonella typhimurium ATCC 14028 using 1 hr cathepsin B pre-treated compound followed by incubation for 16 to 18 hrs at pH 5 by broth microdilution method; type: functional, Salmonella enterica subsp. enterica serovar Typhimurium; details: Salmonella enterica; method in brief: as §4
Salmonella typhimurium [17] = assay: Antibacterial activity against Salmonella typhimurium ATCC 14028 infected in ICR mouse model of peritonitis assessed as reduction colony forming units in intracellular fluids at 1 umol/kg, ip dosed at 2 hrs post infection and measured after 10 hrs post dose; type: functional, Salmonella enterica subsp. enterica serovar Typhimurium
Method in brief: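 Six-week-old female ICR mice (six per group) received ip S. Typhimurium ATCC14028 (5 × 10^5 CFU, 0.5 mL). Peptide was given ip 2 h post-infection and mice were killed 10 h after treatment. Peritoneum was lavaged with 5 mL ice-cold PBS and total CFU counted. For intracellular CFU, pelleted cells were treated with 100 µg/mL gentamicin for 1 h at 37 °C, washed, lysed and plated. PBS served as negative control, ciprofloxacin as positive.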

Structure (SMILES)	Drug uptake [1]	Activity (Salmonella typhimurium [2])	Drug uptake [3]	Activity (Salmonella typhimurium [4])	Drug uptake [5]	Activity (Salmonella typhimurium [6])	Activity (Salmonella typhimurium [7])	Drug uptake [8]	Activity (Salmonella typhimurium [9])	viability at 8 h, 100 µM [10]	hemolysis at 1 h, 100 µM [11]	Drug uptake [12]	Activity (Salmonella typhimurium [13])	MIC (Salmonella typhimurium [14])	Drug uptake [15]	MIC (Salmonella typhimurium [16])	Activity (Salmonella typhimurium [17])
CC(C)[C@@H]1NC(=O)CNC(=O)[C@H](CC(N)=O)NC(=O)[C@H](CCCNC(=N)N)NC(=O)[C@H](Cc2ccc(O)cc2)NC(=O)[C@H](C(C)C)NC(=O)[C@@H](NC(=O)[C@@H](NC(=O)[C@H](CC(N)=O)NC(=O)[C@H](Cc2c[nH]c3ccccc23)NC(=O)[C@H](C)NC(=O)[C@H](Cc2ccccc2)NC(=O)CN)C(C)C)CSSC[C@@H](C(=O)N[C@@H](Cc2cnc[nH]2)C(=O)N[C@@H](CCCNC(=N)N)C(=O)N[C@@H](CCCNC(=N)N)C(=O)N[C@@H](C)C(=O)N[C@@H](CC(N)=O)C(N)=O)NC(=O)[C@H](C(C)C)NC(=O)[C@H](CCCNC(=N)N)NC1=O (H-GFAWNVCVYRNGVRVCHRRAN-NH2; disulfide 7-16)	Active	3.13 log10CFU	30.4%	inactive	Not Active	96.3%	2.01 log10CFU	Active	Active	93.5%	2.05%	Active	200%	1.62 µM (≈ 4.01 µg/mL)	Not Active	3.2 µM (≈ 7.92 µg/mL)	2.22 log10CFU
CC(C)[C@H](NC(=O)CCCCCN1C(=O)CC(SC[C@H](N)C(=O)N[C@@H](Cc2ccc(O)cc2)C(=O)NCC(=O)N[C@@H](CCCNC(=N)N)C(=O)N[C@@H](CCCCN)C(=O)N[C@@H](CCCCN)C(=O)N[C@@H](CCCNC(=N)N)C(=O)N[C@@H](CCCNC(=N)N)C(=O)N[C@@H](CCC(N)=O)C(=O)N[C@@H](CCCNC(=N)N)C(=O)N[C@@H](CCCNC(=N)N)C(=O)N[C@@H](CCCNC(=N)N)C(=O)O)C1=O)C(=O)N[C@@H](CCCNC(N)=O)C(=O)Nc1ccc(COC(=O)NCC(=O)N[C@@H](Cc2ccccc2)C(=O)N[C@@H](C)C(=O)N[C@@H](Cc2c[nH]c3ccccc23)C(=O)N[C@@H](CC(N)=O)C(=O)N[C@H](C(=O)N[C@H]2CSSC[C@@H](C(=O)N[C@@H](Cc3cnc[nH]3)C(=O)N[C@@H](CCCNC(=N)N)C(=O)N[C@@H](CCCNC(=N)N)C(=O)N[C@@H](C)C(=O)N[C@@H](CC(N)=O)C(=O)O)NC(=O)[C@H](C(C)C)NC(=O)[C@H](CCCNC(=N)N)NC(=O)[C@H](C(C)C)NC(=O)CNC(=O)[C@H](CC(N)=O)NC(=O)[C@H](CCCNC(=N)N)NC(=O)[C@H](Cc3ccc(O)cc3)NC(=O)[C@H](C(C)C)NC2=O)C(C)C)cc1 (some centres undefined)	Active	2.06 log10CFU	82.1%	inactive	Active	67.2%	1.06 log10CFU	Not Active	Active	88.9%	3.81%	Active	81%	1.7 µM (≈ 8.05 µg/mL)	Not Active	13.6 µM (≈ 64.4 µg/mL)	1.39 log10CFU
